Hits are enriched below; roughly 2.3% of the tested compounds scored in any of these assays.
Myeloid diff MLP: compounds promoting myeloid differentiation; ER-HoxA9 myeloid progenitors, lysozyme-GFP differentiation, flow cytometry; 360,000 tested, 1% active; calls only at 10 µM;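 active means normalized GFP-positive differentiation at or above the plate's own cutoff, the solvent-only control mean plus 3 SD; inconclusive means no clear call, values can overlap the other calls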;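 further: cells exposed to compound for four days before flow analysis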
HNF4A DNA FP: change in binding of human HNF4 alpha to DNA; P41235; HNF4a-FITC DNA binding, fluorescence polarization, 1 h; activity change, % at 10 µM; 360,000 tested, 0.3% active; AID 1224865; in the data active means activity change above about 30%, passing the limit was not always enough
Rpn11 block: inhibitors of human proteasome Rpn11 | 360,000 tested, 0.59% active | inhibition, % at 20 µM | human 26S proteasome, Ub4-pepOG fluorescence polarization; 20S core pre-blocked with epoxomicin;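 active means inhibition at 20 µM, scaled to each plate's controls, above about 33%, limit read from the data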
Target sequence (O00487 whole entry, looked up): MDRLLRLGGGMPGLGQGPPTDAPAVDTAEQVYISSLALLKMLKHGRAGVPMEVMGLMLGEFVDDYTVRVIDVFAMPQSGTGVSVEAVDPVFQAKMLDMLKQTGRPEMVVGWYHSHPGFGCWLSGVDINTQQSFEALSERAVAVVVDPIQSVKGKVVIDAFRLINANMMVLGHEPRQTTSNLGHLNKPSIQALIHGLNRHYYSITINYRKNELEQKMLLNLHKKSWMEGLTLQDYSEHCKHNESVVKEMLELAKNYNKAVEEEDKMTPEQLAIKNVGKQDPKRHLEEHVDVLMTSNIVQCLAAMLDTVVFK
CSN inh: inhibitors of human CSN-mediated cullin deneddylation; Q92905; Purified CSN, SCF-Nedd8-OG deneddylation, fluorescence polarization; inhibition, % at 12.5 µM; 360,000 tested, 0.38% active; AID 651999;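 active means pattern-corrected inhibition above about 35%, with an unprinted fluorescence ratio check between 0.5 and 1.5, limit read from the data, passing the limit was not always enough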
Target sequence (Q92905 whole entry, looked up, one chain of several): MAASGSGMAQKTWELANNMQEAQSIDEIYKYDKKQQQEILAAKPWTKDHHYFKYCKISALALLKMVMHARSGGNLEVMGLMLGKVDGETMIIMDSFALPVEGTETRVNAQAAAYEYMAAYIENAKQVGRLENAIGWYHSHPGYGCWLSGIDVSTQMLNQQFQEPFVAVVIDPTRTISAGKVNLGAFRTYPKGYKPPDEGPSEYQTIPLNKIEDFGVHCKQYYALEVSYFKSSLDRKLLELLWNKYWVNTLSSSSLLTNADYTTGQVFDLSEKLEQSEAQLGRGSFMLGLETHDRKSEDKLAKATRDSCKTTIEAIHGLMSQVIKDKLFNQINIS
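Detection – fluorescence polarization · System – HEK293T-derived human Csn5 enzyme · Controls – substrate-only high control, full reaction low control · Timing – 90 min, room temperature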
TPT1 inhibitor: C. albicans TPT1 enzyme inhibition; recombinant caTPT1, FP RNA substrate dephosphorylation; inhibition, % at 5 µM; 300,000 tested, 0.81% active;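 active means inhibition above the mean of all tested compounds plus 3 SD, set per screening campaign, cut at about 24% in these data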
A number is an active result.

Results for CO/N=C\CC(=O)Nc1ccc(Cl)cc1Cl ?
Myeloid diff MLP: active; HNF4A DNA FP: inactive; Rpn11 block: inactive; CSN inh: inactive; TPT1 inhibitor: inactive

Results for CN(C)Cc1c(O)ccc2cc(-c3nc4ccccc4n3C)c(=O)oc12 ?
Myeloid diff MLP: inactive; HNF4A DNA FP: inactive; Rpn11 block: inactive; CSN inh: inactive; TPT1 inhibitor: inactive

Results for COc1cc(NC(=O)Nn2cnnc2)cc(OC)c1OC ?
Myeloid diff MLP: active; HNF4A DNA FP: inactive; Rpn11 block: inactive; CSN inh: inactive; TPT1 inhibitor: inactive

What do the screens show for `CC1=C(C(=O)N(C)C)CC(CC(=O)NCCCN(C)C)C(=O)N1Cc1ccc(C(C)(C)C)cc1` (stereo unspecified)?
Myeloid diff MLP: inactive; HNF4A DNA FP: inactive; Rpn11 block: inactive; CSN inh: inactive

Results for CCN(CC)C(=O)CCn1nc(-c2ccc(C)cc2)c2ccccc2c1=O ?
Myeloid diff MLP: inactive; HNF4A DNA FP: inactive; Rpn11 block: inactive; CSN inh: inactive; TPT1 inhibitor: inactive

Results for Cc1ccc(N2CCN(C(=O)C(=O)c3cccc(Br)c3)CC2)cc1 ?
Myeloid diff MLP: inactive; HNF4A DNA FP: inactive; CSN inh: inactive

What do the screens show for `COCCNC(=O)C1CCCN(C(=O)c2cccnc2Oc2ccccc2)CC1` (stereo unspecified)?
Myeloid diff MLP: inactive; HNF4A DNA FP: inactive; Rpn11 block: inactive; CSN inh: inactive

Results for CCN(C(=O)COC(=O)c1c2c(nc3ccccc13)/C(=C/c1ccccc1)CC(C)C2)C1CCS(=O)(=O)C1 (stereo unspecified) ?
Myeloid diff MLP: active; HNF4A DNA FP: inactive; Rpn11 block: inactive; CSN inh: inactive; TPT1 inhibitor: inactive

Results for Cc1c(CC(=O)O)c(=O)oc2c(C)c(OCc3nn[nH]n3)ccc12 ?
Myeloid diff MLP: active; HNF4A DNA FP: inactive; Rpn11 block: inactive; CSN inh: inactive; TPT1 inhibitor: inactive

What do the screens show for `O=C(Nc1ccc(N2CCOCC2)cc1)c1csc([C@H]2C[C@H](O)[C@@H](CO)O2)n1`?
Myeloid diff MLP: inactive; HNF4A DNA FP: inactive; Rpn11 block: inactive; CSN inh: inactive

How did Cc1cc([N+](=O)[O-])ccc1NC(=O)CN1C2CCC1CC(NC(=O)NC13CC4CC(CC(C4)C1)C3)C2 (stereo unspecified) do in these assays?
Myeloid diff MLP: active; HNF4A DNA FP: inactive; Rpn11 block: inactive; CSN inh: inactive; TPT1 inhibitor: inactive

What do the screens show for `COc1ccc(S(=O)(=O)Nc2c(O)c3ccccc3oc2=O)cc1`?
Myeloid diff MLP: active; HNF4A DNA FP: inactive; Rpn11 block: inactive; CSN inh: inactive; TPT1 inhibitor: inactive

What do the screens show for `CCC(C)NC(=O)Cn1cnc2sc(C)c(S(=O)(=O)N3CCCCC3)c2c1=O` (stereo unspecified)?
Myeloid diff MLP: inactive; HNF4A DNA FP: inactive; Rpn11 block: inactive; CSN inh: inactive; TPT1 inhibitor: inactive

How did O=C(Nc1ccc2c(c1)OCCO2)C(c1ccncc1)n1c(=O)c(-c2cc3ccccc3[nH]2)nc2ccccc21 (stereo unspecified) do in these assays?
Myeloid diff MLP: active; HNF4A DNA FP: inactive; CSN inh: inactive

How did CCOCCCn1c(=N)c(C(N)=S)cc2c(=O)n3cccc(C)c3nc21 do in these assays?
Myeloid diff MLP: inactive; HNF4A DNA FP: inactive; Rpn11 block: inactive; CSN inh: inactive; TPT1 inhibitor: inactive

How did CN(Cc1ccccc1)N=Nc1ccccc1 do in these assays?
Myeloid diff MLP: inactive; HNF4A DNA FP: inactive; Rpn11 block: inactive; CSN inh: inactive

Results for CN1CCN(C(=O)c2cnc(Cc3c[nH]c4ccccc34)c(I)c2)CC1 ?
Myeloid diff MLP: inactive; HNF4A DNA FP: inactive; Rpn11 block: inactive; CSN inh: 62

Results for CCN1C(=O)N[C@@H](CCc2ccccc2)[C@@H](C(=O)OC)[C@H]1C ?
Myeloid diff MLP: active; HNF4A DNA FP: inactive; Rpn11 block: inactive; CSN inh: inactive; TPT1 inhibitor: inactive

Results for Cn1cc([C@]2(O)C(=O)Nc3ccc(OC(F)(F)F)cc32)c2ccccc21 ?
Myeloid diff MLP: inactive; HNF4A DNA FP: inactive; CSN inh: inactive

What do the screens show for `COc1cc(CNc2ccc(N3CCCC3)cc2)ccc1OCc1ccccc1`?
Myeloid diff MLP: active; HNF4A DNA FP: inactive; Rpn11 block: inactive; CSN inh: inactive; TPT1 inhibitor: inactive

How did CCSc1ccc2cc(OC)ccc2[n+]1CC do in these assays?
Myeloid diff MLP: active; HNF4A DNA FP: inactive; Rpn11 block: inactive; CSN inh: inactive; TPT1 inhibitor: inactive

What do the screens show for `CCCC12CN3CC(C)(CN(C1)C3c1cccs1)C2=O` (stereo unspecified)?
Myeloid diff MLP: inactive; HNF4A DNA FP: inactive; Rpn11 block: inactive; CSN inh: inactive; TPT1 inhibitor: inactive

Results for O=C(CCCCCn1c(=S)[nH]c2ccc(N3CCOCC3)cc2c1=O)NC1CCN(Cc2ccccc2)CC1 ?
Myeloid diff MLP: inactive; HNF4A DNA FP: inactive; Rpn11 block: inactive; CSN inh: inactive; TPT1 inhibitor: inactive

How did CC(=O)Nc1sc2c(c1C(c1ccccc1Cl)N1CCN(CCO)CC1)CCCC2 (stereo unspecified) do in these assays?
Myeloid diff MLP: active; HNF4A DNA FP: inactive; Rpn11 block: inactive; CSN inh: inactive; TPT1 inhibitor: inactive

Results for CC1=NN(c2ccccc2)C(=O)C1CCC#N (stereo unspecified) ?
Myeloid diff MLP: inactive; HNF4A DNA FP: inactive; Rpn11 block: inactive; CSN inh: inactive

What do the screens show for `Cc1ccccc1-n1nc(C(=O)c2cccs2)cc(-c2nc3ccccc3[nH]2)c1=N`?
Myeloid diff MLP: inactive; HNF4A DNA FP: inactive; Rpn11 block: inactive; CSN inh: inactive; TPT1 inhibitor: inactive

How did COc1cccc(C(C)(O)c2nc(-c3cnn(C)c3)cs2)c1 (stereo unspecified) do in these assays?
Myeloid diff MLP: inactive; HNF4A DNA FP: inactive; Rpn11 block: inactive; CSN inh: inactive

How did CCCCNc1c(-c2ccc(OC)c(SC(C)CC)c2)nc2cnccn12 (stereo unspecified) do in these assays?
Myeloid diff MLP: inactive; HNF4A DNA FP: inactive; Rpn11 block: inactive; CSN inh: inactive

Results for COc1cc(OC)c(NC(=O)CC2SC(N)=NC2=O)cc1Cl (stereo unspecified) ?
Myeloid diff MLP: inactive; HNF4A DNA FP: inactive; Rpn11 block: inactive; CSN inh: inactive

Results for COc1ccc(CC(=O)N[C@@H](CCSC)C(=O)N2CCC3(CC2)NCCc2[nH]cnc23)cc1 ?
Myeloid diff MLP: inactive; HNF4A DNA FP: inactive; Rpn11 block: inactive; CSN inh: inactive; TPT1 inhibitor: inactive

How did Cc1cc(-c2ccco2)c(C#N)c2nc3ccccc3n12 do in these assays?
Myeloid diff MLP: active; HNF4A DNA FP: inactive; Rpn11 block: inactive; CSN inh: inactive; TPT1 inhibitor: inactive

What do the screens show for `O=C(CCN1C(=O)/C(=C\c2cccs2)SC1=S)Nc1nccs1`?
Myeloid diff MLP: inactive; HNF4A DNA FP: 38; CSN inh: inactive; TPT1 inhibitor: inactive

Results for OC[C@@H]1CN(CCN2CCOCC2)C[C@H](n2cnc3c(Nc4ccccc4)ncnc32)O1 ?
Myeloid diff MLP: inactive; HNF4A DNA FP: inactive; Rpn11 block: inactive; CSN inh: inactive

How did CCn1c(O)c(/C=N/NC(=O)c2ccncc2)c(=O)n(CC)c1=S do in these assays?
Myeloid diff MLP: inactive; HNF4A DNA FP: 77.7; CSN inh: inactive
